Experimental data published in ChEMBL document CHEMBL4350999, “Enhanced tumor retention of NTSR1-targeted agents by employing a hydrophilic cysteine cathepsin inhibitor” (Eur J Med Chem, 2019).
Active and inactive are the calls of the source. The calls are words filed in the database; no cut-off is given here.

Experiments:
[1] = Drug localization in endolysosomal vesicles of human HT-29 cells measured at 2 hrs using Eu labelled compound by lysotracker green staining based confocal microscopic analysis; format: ADME, subcellular; details: ht-29, 2 h
Procedure, shortened: (§1)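 HT-29 cells (1.25 × 10^5/well) incubated 2 h at 37 °C with natEu conjugate (5 μM), with or without N1 (20 μM). Lysotracker Green (100 nM) added for 1 h; cells washed, formaldehyde-fixed and imaged confocally at 405/488 nm excitation. Mean pixel intensity normalized to cell count.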

[2] = Drug retention in kidney of mouse xenografted with human HT-29 cells assessed as tissue-conjugate adduct formation at 29.6 MBq measured after 72 hrs using 177Lu labelled compound by SDS-PAGE analysis; format: ADME, tissue-based; details: in vivo
Procedure, shortened: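 HT-29 xenograft mice given 800 μCi (29.6 MBq) 177Lu conjugate i.v. and killed at 72 h. Tumor, liver and kidney homogenized in RIPA with protease inhibitor and supernatants run on SDS-PAGE autoradiography. Other supernatant aliquots filtered through 10 kDa MWCO devices to give the % macromolecule-associated radioactivity; n = 3.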

[3] = Drug uptake in human HT-29 cells measured after 240 mins using 177Lu labelled compound by gamma counter method relative to control; format: ADME, cell-based; details: ht-29, 4 h
Procedure, shortened: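 HT-29 cells (~1 × 10^6 in 1 mL medium) were incubated with 177Lu-conjugate (100,000 cpm) at 37 °C and sampled at 15–240 min. After medium washes, surface-bound activity was stripped with pH 2.8 glycine-HCl/NaCl buffer, and the internalized fraction was taken from the 1% SDS lysate. Fractions were gamma-counted as % of total added activity; mean ± SD, n = 3.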

[4] = Drug internalization in human HT-29 cells assessed as efflux fraction measured at 2 hrs using 177Lu labelled compound by gamma counter method; format: ADME, cell-based; details: ht-29, 2 h
Procedure, shortened: (§2)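 HT-29 cells (~1 × 10^6) loaded 2 h at 37 °C with 177Lu conjugate (100,000 cpm), washed, then given fresh medium. Medium collected and replaced at 1, 2, 4, 8, 24 h and gamma-counted; cells lysed in 10% SDS at 24 h. Efflux expressed as % of total internalized activity (effluxed + cell-retained); n = 3.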

[5] = Stability of 177Lu labelled compound in human serum assessed as parent compound remaining at 37 degC after 24 hrs by RP-HPLC analysis; format: ADME, cell-free; details: read-out: Stability
Procedure, shortened: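 Radioconjugate (1.5 mCi, 55.5 MBq) was incubated in 300 μL human serum at 37 °C. At 1, 3 and 24 h, acetonitrile was added and samples were spun at 12,000×g for 5 min. Supernatant was dried under nitrogen, reconstituted in water and analyzed by radio-HPLC.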

Cathepsin B = Cathepsin B (Homo sapiens, UniProt P07858); experiment: Binding affinity to cathepsin B in human HT-29 cells assessed as intracellular adduct formation at 0.74 MBq incubated for 4 hrs using 177Lu labelled compound by SDS-PAGE analysis; format: cell-based; design: dose or concentration left out as unconfirmed
Procedure, shortened: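 HT-29 cells (1 × 10^6/well) incubated 4 h at 37 °C with 177Lu conjugate (20 μCi, 0.74 MBq) in 1 mL medium, with or without E-64 (10 μM) or NTSR1 peptide N1 (20 μM). Cells washed and refed; at set times cells pooled, RIPA-lysed with protease inhibitor. Lysates heated 85 °C 2 min, run on 16% tris-glycine SDS-PAGE, and phosphor autoradiography taken after 72 h exposure.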

[6] = Drug internalization in cytoplasm of human HT-29 cells within 2 hrs using Eu labelled compound by lysotracker green staining confocal microscopic analysis; format: ADME, subcellular; details: ht-29, 2 h; procedure, shortened: as §1
[7] = Ratio of drug uptake in SCID mouse xenograted with human HT-29 cells assessed as tumour retention to drug uptake in spleen of SCID mouse xenografted with human HT-29 cells measured after 72 hrs using 177Lu labelled compound; format: ADME, tissue-based, Tumor/Spleen
Procedure, shortened: (§3)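 Female SCID mice (5 weeks old) received s.c. flank HT-29 cells (5 × 10^6 in Matrigel). At ~80 mm3, two weeks later, mice were randomized and given 10 μCi (0.37 MBq) of purified 177Lu conjugate i.v. by tail vein. Mice were killed at 4, 24 or 72 h. Tissues were weighed and gamma counted as %ID/g, mean ± SD, n = 5. Tumor-to-tissue ratios were calculated.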

[8] = Ratio of drug uptake in SCID mouse xenograted with human HT-29 cells assessed as tumour retention to drug uptake in pancreas of SCID mouse xenografted with human HT-29 cells measured after 24 hrs using 177Lu labelled compound; format: ADME, tissue-based, Tumor/Pancreas; procedure, shortened: as §3
[9] = Ratio of drug uptake in SCID mouse xenograted with human HT-29 cells assessed as tumour retention to drug uptake in large intestine of SCID mouse xenografted with human HT-29 cells measured after 4 hrs using 177Lu labelled compound; format: ADME, tissue-based, Tumor/Large intestine; procedure, shortened: as §3
[10] = Ratio of drug uptake in SCID mouse xenograted with human HT-29 cells assessed as tumour retention to drug uptake in spleen of SCID mouse xenografted with human HT-29 cells measured after 24 hrs using 177Lu labelled compound; format: ADME, tissue-based, Tumor/Spleen; procedure, shortened: as §3
[11] = Ratio of drug uptake in SCID mouse xenograted with human HT-29 cells assessed as tumour retention to drug uptake in liver of SCID mouse xenografted with human HT-29 cells measured after 72 hrs using 177Lu labelled compound; format: ADME, tissue-based, Tumor/Liver; procedure, shortened: as §3
[12] = Ratio of drug uptake in SCID mouse xenograted with human HT-29 cells assessed as tumour retention to drug uptake in large intestine of SCID mouse xenografted with human HT-29 cells measured after 24 hrs using 177Lu labelled compound; format: ADME, tissue-based, Tumor/Large intestine; procedure, shortened: as §3
[13] = Drug internalization in human HT-29 cells assessed as efflux percentage measured at 24 hrs using 177Lu labelled compound by gamma counter method relative to control; format: ADME, cell-based; details: ht-29, 24 h; procedure, shortened: as §2
[14] = Ratio of drug uptake in SCID mouse xenograted with human HT-29 cells assessed as tumour retention to drug uptake in small intestine of SCID mouse xenografted with human HT-29 cells measured after 4 hrs using 177Lu labelled compound; format: ADME, tissue-based, Tumor/Small intestine; procedure, shortened: as §3
[15] = Ratio of drug uptake in SCID mouse xenograted with human HT-29 cells assessed as tumour retention to drug uptake in pancreas of SCID mouse xenografted with human HT-29 cells measured after 4 hrs using 177Lu labelled compound; format: ADME, tissue-based, Tumor/Pancreas; procedure, shortened: as §3
[16] = Ratio of drug uptake in SCID mouse xenograted with human HT-29 cells assessed as tumour retention to drug uptake in liver of SCID mouse xenografted with human HT-29 cells measured after 4 hrs using 177Lu labelled compound; format: ADME, tissue-based, Tumor/Liver; procedure, shortened: as §3
[17] = Ratio of drug uptake in SCID mouse xenograted with human HT-29 cells assessed as tumour retention to drug uptake in lung of SCID mouse xenografted with human HT-29 cells measured after 4 hrs using 177Lu labelled compound; format: ADME, tissue-based, Tumor/Lung; procedure, shortened: as §3
[18] = Ratio of drug uptake in SCID mouse xenograted with human HT-29 cells assessed as tumour retention to drug uptake in kidney of SCID mouse xenografted with human HT-29 cells measured after 4 hrs using 177Lu labelled compound; format: ADME, tissue-based, Tumor/Kidney; procedure, shortened: as §3
[19] = Ratio of drug uptake in SCID mouse xenograted with human HT-29 cells assessed as tumour retention to drug uptake in large intestine of SCID mouse xenografted with human HT-29 cells measured after 72 hrs using 177Lu labelled compound; format: ADME, tissue-based, Tumor/Large intestine; procedure, shortened: as §3
[20] = Ratio of drug uptake in SCID mouse xenograted with human HT-29 cells assessed as tumour retention to drug uptake in small intestine of SCID mouse xenografted with human HT-29 cells measured after 24 hrs using 177Lu labelled compound; format: ADME, tissue-based, Tumor/Small intestine; procedure, shortened: as §3

Drug uptake [1]	Drug uptake [2]	Drug uptake [3]	Drug uptake [4]	remaining at 24 h [5]	Activity (Cathepsin B)	Drug uptake [6]	Ratio [7]	Ratio [8]	Ratio [9]	Ratio [10]	Ratio [11]	Ratio [12]	Drug uptake [13]	Ratio [14]	Ratio [15]	Ratio [16]	Ratio [17]	Ratio [18]	Ratio [19]	Compound	other results
Active	Not Active	6%	32.3%	49.5%	inactive	Active	–	–	–	–	–	–	–	–	–	–	–	–	–	Cc1cc(O)cc(C)c1C[C@H](NC(=O)[C@@H]1CCCN1C(=O)[C@H](CCCNC(=N)N)NC(=O)[C@H](CCCNC(=N)N)N(C)C(=O)[C@@H]1CCCN1C(=O)[C@H](CCCCN)NC(=O)[C@@H](CO)NC(=O)[C@@H](CO)NC(=O)[C@@H](CO)NC(=O)[C@H](Cc1cn(CCNC(=O)[C@H](CCCNC(=N)N)NC(=O)[C@H](CC(C)C)NC(=O)CCC(=O)O)nn1)NC(=O)CN1CCN(CC(=O)O)CCN(CC(=O)O)CCN(CC(=O)O)CC1)C(=O)N[C@H](C(=O)N[C@@H](CC(C)C)C(=O)O)C(C)(C)C	–
Active	Active	6%	27.3%	36.9%	Active	Active	2.4	36	5.7	4	5.9	6	50%	1.85	38	8.4	12.3	0.1	5.5	Cc1cc(O)cc(C)c1C[C@H](NC(=O)[C@@H]1CCCN1C(=O)[C@H](CCCNC(=N)N)NC(=O)[C@H](CCCNC(=N)N)N(C)C(=O)[C@@H]1CCCN1C(=O)[C@H](CCCCN)NC(=O)[C@@H](CO)NC(=O)[C@@H](CO)NC(=O)[C@@H](CO)NC(=O)[C@H](Cc1cn(CCNC(=O)[C@H](CCCNC(=N)N)NC(=O)[C@H](CC(C)C)NC(=O)C2OC2C(=O)O)nn1)NC(=O)CN1CCN(CC(=O)O)CCN(CC(=O)O)CCN(CC(=O)O)CC1)C(=O)N[C@H](C(=O)N[C@@H](CC(C)C)C(=O)O)C(C)(C)C (some centres not stated)	Ratio [20]: 2
–	–	–	–	–	–	–	0.28	17	2.7	0.7	0.6	5	39%	1.3	9	0.2	1.9	0.13	1.9	Cc1cc(C)c(C(=O)OCC(=O)[C@H](CCCCNC(=O)CNC(=O)[C@@H](CO)NC(=O)[C@@H](CO)NC(=O)[C@@H](CO)NC(=O)Cn2cc(C[C@H](NC(=O)CN3CCN(CC(=O)O)CCN(CC(=O)O)CCN(CC(=O)O)CC3)C(=O)N[C@H](CO)C(=O)N[C@H](CO)C(=O)N[C@H](CO)C(=O)N[C@@H](CCCCN)C(=O)N3CCC[C@H]3C(=O)N(C)[C@@H](CCCNC(=N)N)C(=O)N[C@@H](CCCNC(=N)N)C(=O)N3CCC[C@H]3C(=O)N[C@@H](Cc3c(C)cc(O)cc3C)C(=O)N[C@H](C(=O)N[C@@H](CC(C)C)C(=O)O)C(C)(C)C)nn2)NC(=O)[C@H](Cc2ccccc2)NC(=O)OCc2ccccc2)c(C)c1	Ratio [20]: 2
